Test [1] has as its system A2780. The test can be described thus: Cytotoxicity against human A2780 cells. In kind it is functional, cell-based. An outline of the steps: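 Run on the human ovarian cancer line A2780 by a previously described protocol, with actinomycin D at 2 μg/mL as the positive control.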
In test [2] the test system is MCF7. In words: Cytotoxicity against human MCF7 cells. In kind it is functional.
Test [3] has as its system EKVX. In words: Cytotoxicity against human EKVX cells. The class given is functional. An outline of the steps:
(§1)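 NCI 60-cell-line panel screen over a 5-log dose range; growth inhibition expressed as log GI50. Preceded by an NCI one-dose primary screen on three lines (H460, MCF7, SF-268) reported as growth percentages.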

Test [4] relates to RXF 393. In words: Cytotoxicity against human RXF393 cells. In kind it is functional. The method in brief:
as §1

The subject of test [5] is T47D. The test can be described thus: Cytotoxicity against human T47D cells. The class given is functional. The method in brief: as §1
For test [6], the system named is NCI-H460. In words: Cytotoxicity against human H460 cells. In kind it is functional.
Test [7] deals with SF-268. The test can be described thus: Cytotoxicity against human SF268 cells. The class given is functional.

≈ marks a conversion by molar mass, not a printed value.

By IC50 is commonly meant the concentration that gives 50% inhibition. Read a low IC50 as higher potency. By GI50 is commonly meant the concentration giving 50% growth inhibition. A lower GI50 goes with greater sensitivity of the cells.

`CC(=O)O[C@H]1[C@H](O)[C@@H](O)[C@]2(C)C3=CC=C4[C@@H]5[C@@H](C)[C@H](C)CC[C@]5(C)CC[C@@]4(C)[C@]3(C)CC[C@H]2C1(C)C` showed an IC50 in test [1] of 37.5 µg/mL (≈ 75.2 µM).
In test [1], `CC(=O)O[C@H]1[C@H](O)[C@@H](O)[C@]2(C)[C@H]3[C@H](O)C=C4[C@@H]5[C@@H](C)[C@H](C)CC[C@]5(C)CC[C@@]4(C)[C@]3(C)CC[C@H]2C1(C)C` gave a half-inhibitory concentration (IC50) of 32.5 µg/mL (≈ 62.9 µM).
On the same count and under the same terms, then `CC(=O)O[C@H]1[C@H](O)C[C@]2(C)C3=CC=C4[C@@H]5[C@@H](C)[C@@](C)(O)CC[C@]5(C)CC[C@@]4(C)[C@]3(C)CC[C@H]2C1(C)C`, with 33.3 µg/mL (≈ 66.8 µM); and `C[C@H]1[C@H](C)[C@H]2C3=C[C@@H](O)[C@@H]4[C@@]5(C)CC[C@H](O)C(C)(C)[C@@H]5CC[C@@]4(C)[C@]3(C)CC[C@@]2(C)C[C@H]1O` [SALVISTAMINEOL], with 21 µg/mL (≈ 45.8 µM); and `CC(=O)O[C@H]1[C@H](O)[C@@H](O)[C@]2(C)[C@H]3[C@H](O)C=C4[C@@H]5CC(C)(C)CC[C@]5(C)CC[C@@]4(C)[C@]3(C)CC[C@H]2C1(C)C`, with 38.5 µg/mL (≈ 74.5 µM).
Consider `CC(=O)O[C@H]1[C@H](O)[C@@H](O)[C@]2(C)[C@H]3C(=O)C=C4[C@@H]5[C@@H](C)[C@H](C)CC[C@]5(C)CC[C@@]4(C)[C@]3(C)CC[C@H]2C1(C)C`, for which the IC50 in test [1] is 26 µg/mL (≈ 50.5 µM).
With `C[C@H]1[C@H](C)CC[C@]2(C)CC[C@]3(C)C(=C[C@@H](O)[C@@H]4[C@@]5(C)[C@H](O)[C@@H](O)[C@H](O)C(C)(C)[C@@H]5CC[C@]43C)[C@H]12`, the Activity in test [2] was -25%; in test [6] it was -45%; in test [7] it was 18%. Besides, the IC50 in test [1] was 27.7 µg/mL (≈ 58.3 µM). For the same compound, the GI50 in test [3] is 21.9 nM; in test [4] it was 363 nM; in test [5], 18600 nM.
Consider `CC(=O)O[C@@H]1C[C@@]2(C)C(=CC[C@]3(C)[C@@H]2[C@H](O)C=C2[C@@H]4[C@@H](C)[C@H](C)CC[C@]4(C)CC[C@]23C)C(C)(C)[C@H]1O`, for which the IC50 in test [1] was 34.2 µg/mL (≈ 68.6 µM).
Consider `CC(=O)O[C@H]1[C@H](O)[C@@H](O)[C@]2(C)C3=CC=C4[C@@H]5CC(C)(C)CC[C@]5(C)CC[C@@]4(C)[C@]3(C)CC[C@H]2C1(C)C`, for which the IC50 in test [1] is 36.9 µg/mL (≈ 74 µM).
In turn, `CC1(C)C[C@H]2C3=C[C@@H](O)[C@@H]4[C@@]5(C)CC[C@H](O)C(C)(C)[C@@H]5CC[C@@]4(C)[C@@]3(C)CC[C@@]2(C)C[C@H]1O` [SALVINEMOROL] gave an IC50 in test [1] of 8.6 µg/mL (≈ 18.7 µM).
Turning to `CC1(C)CC[C@]2(C)CC[C@]3(C)C(=C[C@@H](O)[C@@H]4[C@@]5(C)[C@H](O)[C@@H](O)[C@H](O)C(C)(C)[C@@H]5CC[C@]43C)[C@@H]2C1`, in test [1], the IC50 turned out to be 27.9 µg/mL (≈ 58.8 µM).

The values above are taken from ChEMBL document CHEMBL1146470, “Highly hydroxylated triterpenes from Salvia kronenburgii” (J Nat Prod, 2004).
